Experimental data as given in ChEMBL document CHEMBL1145542, “Discovery of a new class of potent, selective, and orally bioavailable CRTH2 (DP2) receptor antagonists for the treatment of allergic inflammatory diseases” (J Med Chem, 2008).
pIC50, pKi: −log10 of the molar value. Activity calls are given as the source filed them. The calls are words filed in the database; no cut-off is given here.

Columns and labels:
[1] = biological target: T1, Prostaglandin D2 receptor 2 (Homo sapiens, UniProt Q9Y5Y4); assay: Displacement of [3H]PGD2 from human CRTH2 receptor expressed in CHO cells; format: cell-based
T1 sequence (Q9Y5Y4 whole entry): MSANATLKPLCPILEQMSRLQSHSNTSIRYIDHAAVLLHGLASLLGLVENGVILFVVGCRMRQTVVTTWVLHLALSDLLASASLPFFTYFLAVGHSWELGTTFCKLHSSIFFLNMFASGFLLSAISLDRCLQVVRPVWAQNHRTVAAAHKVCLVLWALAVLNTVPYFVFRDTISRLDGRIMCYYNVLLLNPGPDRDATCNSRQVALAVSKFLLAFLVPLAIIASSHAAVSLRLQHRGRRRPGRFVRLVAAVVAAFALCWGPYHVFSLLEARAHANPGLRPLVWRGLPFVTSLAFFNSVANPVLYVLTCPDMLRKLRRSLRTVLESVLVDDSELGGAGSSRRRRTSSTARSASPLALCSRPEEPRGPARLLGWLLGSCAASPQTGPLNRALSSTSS
Summary of the method: (§1)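 Scintillation proximity competition assay: 2–5 µg human or mouse CRTH2 membranes (nitrogen-cavitation, differential centrifugation) with WGA-SPA beads and 1.5 nM [3H]PGD2 in 10 mM HEPES/KOH pH 7.4, 10 mM MnCl2, protease inhibitors, 1% Me2SO, 90 min shaking at room temperature. Nonspecific binding with 1 µM PGD2. Ki by Cheng–Prusoff, mean of ≥3 independent experiments.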

[2] = biological target: T2, Prostaglandin D2 receptor 2 (Homo sapiens) (UniProt Q9Y5Y4); assay: Inverse agonistic activity at human CRTH2 receptor expressed in CHO cell membrane by [35S]GTP-gamma-S binding assay; format: functional, cell membranes
T2 sequence (whole entry): T1 sequence (Q9Y5Y4 whole entry)
Summary of the method: (§2)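 [35S]GTPγS binding at 30 °C on 10 µg human CRTH2 membranes in 20 mM HEPES/KOH pH 7.4, 10 mM MgCl2, 10 µg/mL saponin, 3 µM GDP, 150 mM NaCl, 2% Me2SO. PGD2 preincubation 10 min (antagonist mode: 80 nM PGD2), then 0.15 nM [35S]GTPγS for 30 min. Nonspecific binding with 10 µM GTPγS; stopped by centrifugation, scintillation counting.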

[3] = Cmax in Beagle dog at 1 mg/kg, iv; format: ADME, organism-based, Canis lupus familiaris; set-up: dose 1 mg/kg, route intravenous; conditions: in vivo
Summary of the method: (§3)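 Three male beagle dogs, crossover design; 1 mg/kg given as a solution, iv bolus and oral gavage. Serial blood sampled up to 48 h post dose. Individual plasma samples analysed by LC-MS/MS; PK parameters derived by non-compartmental analysis.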

[4] = Cmax in Beagle dog at 1 mg/kg, po; conditions: in vivo
[5] = biological target: Prostaglandin E2 receptor EP2 subtype (Homo sapiens, UniProt P43116); assay: Inhibition of prostanoid EP2 receptor
[6] = biological target: T3, Prostaglandin D2 receptor (Homo sapiens, UniProt Q13258); assay: Inhibition of prostaglandin D2 receptor
T3 sequence (Q13258 whole entry): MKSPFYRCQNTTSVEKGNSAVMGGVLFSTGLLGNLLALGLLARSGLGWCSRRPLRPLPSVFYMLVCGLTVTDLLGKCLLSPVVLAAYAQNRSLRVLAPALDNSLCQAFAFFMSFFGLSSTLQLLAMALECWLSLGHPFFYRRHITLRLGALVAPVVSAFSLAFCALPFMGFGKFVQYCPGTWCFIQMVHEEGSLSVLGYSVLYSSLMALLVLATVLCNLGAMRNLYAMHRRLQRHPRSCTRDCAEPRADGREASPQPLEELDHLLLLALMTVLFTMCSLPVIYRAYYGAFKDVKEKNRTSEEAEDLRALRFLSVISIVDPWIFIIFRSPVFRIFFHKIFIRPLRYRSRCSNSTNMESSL

[7] = Half life in rat at 5 mg/kg, po; format: ADME, organism-based; set-up: dose 5 mg/kg, route oral; conditions: in vivo
Summary of the method: (§4)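 Male Sprague–Dawley or Janvier rats, three per route, dosed by oral gavage or iv bolus. Serial blood drawn through an indwelling carotid catheter up to 24 h post dose. Plasma pooled by time point, analysed by LC-MS/MS; non-compartmental analysis.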

[8] = Volume of distribution at steady state in Beagle dog at 1 mg/kg, iv; format: ADME, organism-based, Canis lupus familiaris; set-up: dose 1 mg/kg, route intravenous; conditions: in vivo, read-out: Vdss; summary of the method: as §3
[9] = Inhibition of prostanoid EP3 receptor
[10] = AUC (0 to last t) in rat at 1 mg/kg, iv; format: ADME, organism-based; set-up: time 0 - last, dose 1 mg/kg, route intravenous; conditions: plasma; summary of the method: as §4
[11] = Inhibition of prostanoid EP4 receptor
[12] = biological target: T1, Prostaglandin D2 receptor 2; assay: Antagonist activity at human CRTH2 receptor expressed in CHO cell membrane by [35S]GTP-gamma-S binding assay; format: functional, cell membranes; summary of the method: as §2
[13] = Apparent permeability across human Caco-2 cell membrane at 10 uM; format: ADME, cell-based
Summary of the method: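 Caco-2 monolayers grown 21 days on Transwell filters; TEER above 800 ohm·cm² required. 10 µM test compound in HBSS added apically (A to B) or basolaterally (B to A), 2 h at 37 °C. Both compartments sampled, analysed by LC/MS-MS.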

[14] = Lipophilicity, log D of the compound; format: physicochemical; conditions: octanol/water
[15] = biological target: T4, Prostaglandin D2 receptor 2 (Mus musculus, UniProt Q9Z2J6); assay: Displacement of [3H]PGD2 from mouse CRTH2 receptor expressed in HEK293 cells; format: cell-based; summary of the method: as §1
T4 sequence (Q9Z2J6 whole entry): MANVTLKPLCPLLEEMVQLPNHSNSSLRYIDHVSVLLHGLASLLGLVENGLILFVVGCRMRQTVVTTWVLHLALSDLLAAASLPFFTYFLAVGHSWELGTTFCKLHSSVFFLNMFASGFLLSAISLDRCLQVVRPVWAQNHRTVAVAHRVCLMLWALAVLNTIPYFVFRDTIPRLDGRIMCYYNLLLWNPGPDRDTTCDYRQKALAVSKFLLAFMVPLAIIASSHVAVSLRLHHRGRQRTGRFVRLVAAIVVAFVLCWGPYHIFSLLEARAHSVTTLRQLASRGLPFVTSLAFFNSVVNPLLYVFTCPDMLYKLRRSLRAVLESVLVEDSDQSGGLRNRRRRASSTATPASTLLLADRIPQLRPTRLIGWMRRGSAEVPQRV

[16] = Tmax in Beagle dog at 1 mg/kg, iv; format: ADME, organism-based, Canis lupus familiaris; set-up: dose 1 mg/kg, route intravenous; conditions: in vivo; summary of the method: as §3
[17] = Tmax in Beagle dog at 1 mg/kg, po; conditions: in vivo
[18] = Volume of distribution at steady state in rat at 1 mg/kg, iv; format: ADME, organism-based; set-up: dose 1 mg/kg, route intravenous; conditions: in vivo, read-out: Vdss; summary of the method: as §4
[19] = Intrinsic clearance per mg of protein in rat liver microsomes at 3 uM; format: ADME, Microsome
Summary of the method: (§5)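 Rat or human liver microsomes (0.5 mg/mL final) in 0.1 M phosphate pH 7.4 with 3 µM compound (1% DMSO), preincubated at 37 °C, started with 1 mM NADPH. Quenched with cold acetonitrile at 0, 15, 30, 45 min; LC/MS-MS of compound disappearance gives intrinsic clearance.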

[20] = Tmax in rat at 1 mg/kg, iv; format: ADME, organism-based; set-up: dose 1 mg/kg, route intravenous; conditions: in vivo; summary of the method: as §4
[21] = Half life in rat at 1 mg/kg, iv; format: ADME, organism-based; set-up: dose 1 mg/kg, route intravenous; conditions: in vivo; summary of the method: as §4
[22] = Intrinsic clearance per mg of protein in human liver microsomes at 3 uM; format: ADME, Microsome; summary of the method: as §5
[23] = Oral bioavailability in rat at 5 mg/kg; format: ADME, organism-based; conditions: in vivo; summary of the method: as §4
[24] = Cmax in rat at 5 mg/kg, po; format: ADME, organism-based; set-up: dose 5 mg/kg, route oral; conditions: in vivo; summary of the method: as §4
[25] = AUC (0 to last t) in rat at 5 mg/kg, po; format: ADME, organism-based; set-up: time 0 - last, dose 5 mg/kg, route oral; conditions: plasma; summary of the method: as §4
[26] = Clearance in Beagle dog at 1 mg/kg, iv; format: ADME, organism-based, Canis lupus familiaris; set-up: dose 1 mg/kg, route intravenous; conditions: in vivo; summary of the method: as §3
[27] = Tmax in rat at 5 mg/kg, po; format: ADME, organism-based; set-up: dose 5 mg/kg, route oral; conditions: in vivo; summary of the method: as §4
[28] = AUC (0 to last t) in Beagle dog at 1 mg/kg, iv; format: ADME, organism-based, Canis lupus familiaris; set-up: time 0 - last, dose 1 mg/kg, route intravenous; conditions: plasma; summary of the method: as §3
[29] = Oral bioavailability in Beagle dog at 1 mg/kg; format: ADME, organism-based, Canis lupus familiaris; conditions: in vivo; summary of the method: as §3
[30] = Clearance in rat at 1 mg/kg, iv; format: ADME, organism-based; set-up: dose 1 mg/kg, route intravenous; conditions: in vivo; summary of the method: as §4
[31] = Cmax in rat at 1 mg/kg, iv; format: ADME, organism-based; set-up: dose 1 mg/kg, route intravenous; conditions: in vivo; summary of the method: as §4
[32] = Half life in Beagle dog at 1 mg/kg, iv; format: ADME, organism-based, Canis lupus familiaris; set-up: dose 1 mg/kg, route intravenous; conditions: in vivo; summary of the method: as §3
[33] = AUC (0 to last t) in Beagle dog at 1 mg/kg, po; format: ADME, organism-based, Canis lupus familiaris; set-up: time 0 - last, dose 1 mg/kg, route oral; conditions: plasma; summary of the method: as §3
[34] = Inhibition of prostanoid FP receptor

Sequence of Prostaglandin E2 receptor EP2 subtype (P43116 whole entry): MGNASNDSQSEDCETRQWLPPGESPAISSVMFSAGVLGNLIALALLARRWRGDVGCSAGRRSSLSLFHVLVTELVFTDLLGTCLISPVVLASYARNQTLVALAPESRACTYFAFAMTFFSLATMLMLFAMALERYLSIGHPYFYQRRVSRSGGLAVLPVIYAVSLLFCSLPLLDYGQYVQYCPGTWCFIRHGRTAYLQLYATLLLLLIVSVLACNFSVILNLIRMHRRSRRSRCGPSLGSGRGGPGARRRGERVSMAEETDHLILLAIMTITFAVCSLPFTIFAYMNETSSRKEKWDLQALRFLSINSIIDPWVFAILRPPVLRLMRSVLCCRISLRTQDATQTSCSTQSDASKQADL

Structure (SMILES): O=C1CC2(C(=O)N1Cc1ccccc1)C(=O)N(Cc1nnn[nH]1)c1ccc(Cl)cc12 (stereo not given)
- pKi [1]: 5.81
- Activity [2]: Active

Structure (SMILES): O=C(O)CN1C(=O)[C@@]2(CC(=O)N(Cc3cc(Cl)ccc3F)C2=O)c2cc(Cl)ccc21
- Cmax [3]: 1950 ng/mL
- Cmax [4]: 68.8 ng/mL
- pIC50 [5]: < 4.52
- pIC50 [6]: < 4.52
- half-life [7]: 5.4 h
- Vd [8]: 5 L/kg
- pIC50 [9]: < 4.52
- AUC(0-t) [10]: 1180 ng·h/mL
- pIC50 [11]: < 4.52
- pKi [1]: 8.28
- pIC50 [12]: 7.18
- Papp at 10 µM [13]: 26.4 ×10⁻⁶ cm/s
- logD [14]: -0.5
- pKi [15]: 8.30
- Tmax [16]: 0 h
- Tmax [17]: 2.67 h
- Vd [18]: 7 L/kg
- microsomal CLint at 3 µM [19]: 19 µL/min/mg
- Tmax [20]: 0 h
- half-life [21]: 13 h
- microsomal CLint at 3 µM [22]: 5 µL/min/mg
- bioavailability [23]: 32%
- Cmax [24]: 163 ng/mL
- AUC(0-t) [25]: 1910 ng·h/mL
- clearance [26]: 33.3 mL/min/kg
- Tmax [27]: 1.5 h
- AUC(0-t) [28]: 637 ng·h/mL
- bioavailability [29]: 52%
- clearance [30]: 11.7 mL/min/kg
- Cmax [31]: 1700 ng/mL
- half-life [32]: 3 h
- AUC(0-t) [33]: 339 ng·h/mL
- pIC50 [34]: < 4.52
